In ChEMBL document CHEMBL4138314, “Synthesis and Evaluation of N-Phenyl-3-sulfamoyl-benzamide Derivatives as Capsid Assembly Modulators Inhibiting Hepatitis B Virus (HBV)” (J Med Chem, 2018):
≈ marks a conversion by molar mass, not a printed value. Calls of active or inactive are those of the source. No cut-off for these calls is given here.

Tests used:
[1] = Cytotoxicity against human HepG2 cells after 4 days by resazurin assay; assay type: cell-based
Hepatitis B virus [2] = assay: Antiviral activity against Hepatitis B virus infected in human HepG2.117 cells assessed as inhibition of viral DNA level after 3 days by real time PCR; assay type: functional, organism-based; conditions: HepG2.117, 72 h
[3] = target: Core antigen (Hepatitis B virus) (UniProt Q03732); assay: Induction of HBV Maleimidyl BoDIPY-FL-labeled capsid Cp*150 mutant aggregation incubated for 30 mins measured every 10 secs for 30 mins by fluorescence quenching assay
[4] = Drug metabolism in mouse liver microsomes at 1 uM after 15 mins by LC-MS/MS analysis; assay type: ADME, microsome; conditions: read-out: Drug metabolism
Summary of the method: (§1)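 Compound incubated 15 min with human or mouse liver microsomes; stability expressed as percent turnover (metabolised) at 15 min.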

[5] = Kinetic solubility of the compound at pH 7.4 after 4 hrs by UPLC-UV analysis; assay type: physicochemical; conditions: buffer, read-out: Kinetic_solubility
[6] = Drug metabolism in human liver microsomes at 1 uM after 15 mins by LC-MS/MS analysis; assay type: ADME, microsome; conditions: read-out: Drug metabolism; summary of the method: as §1
HBV genotype D = assay: Antiviral activity against HBV genotype D infected in human HepG2.2.15 cells assessed as inhibition of viral DNA level treated twice for 3 days measured after 6 days by real time PCR; assay type: functional, organism-based; conditions: Hepatitis B virus
Hepatitis B virus [7] = assay: Induction of HBV capsid core protein CP149 aggregation assessed as ratio between area under the curve for observed amount of core dimer and area under the curve for aggregated core protein at 20 uM after 24 hrs by size exclusion chromatographic analysis
Summary of the method: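 Recombinant HBV core assembly domain (aa 1–149, Cp149) was incubated with compound at 20 µM for 24 h, with a no-compound control run in parallel. Size exclusion chromatography gave the ratio of Cp149 dimer AUC to aggregated Cp149 AUC.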

Sequence of Core antigen (Hepatitis B virus) (Q03732 as listed by the source): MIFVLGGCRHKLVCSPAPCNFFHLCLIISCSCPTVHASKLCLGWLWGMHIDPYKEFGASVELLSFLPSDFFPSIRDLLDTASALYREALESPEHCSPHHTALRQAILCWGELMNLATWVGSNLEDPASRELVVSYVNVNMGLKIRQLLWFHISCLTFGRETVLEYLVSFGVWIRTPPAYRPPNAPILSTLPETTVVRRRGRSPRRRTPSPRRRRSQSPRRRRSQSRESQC

| SMILES | CC50 at 96 h [1] [µM] | EC50 (Hepatitis B virus [2]) [µM] | Activity [3] | metabolised at 0.25 h, 1 µM [4] [%] | solubility kinetic at 4 h [5] [µM] | metabolised at 0.25 h, 1 µM [6] [%] | EC50 (HBV genotype D) [µM] | Ratio (Hepatitis B virus [7]) |
| --- | --- | --- | --- | --- | --- | --- | --- | --- |
| O=C(Nc1cccc2ccccc12)c1cc(S(=O)(=O)NC2CCCCC2)ccc1F | > 25 | > 25 | inactive | 100 | 12 (≈ 5.12 µg/mL) | 94 | 15.6 |  |
| O=C(Nc1ccc(F)cc1)c1cccc(S(=O)(=O)NC2CCCCC2)c1 | > 25 | 0.58 |  | 93 | 43 (≈ 16.2 µg/mL) | 69 |  | 0.2 |
| CN(c1cccc(C(=O)Nc2ccc(F)cc2)c1)S(=O)(=O)C1CCCC1 | 43.2 | 16.3 |  | 99 | 53 (≈ 20 µg/mL) | 86 | 7.5 | 2 |
| O=C(Nc1ccc(F)cc1)c1cccc(S(=O)(=O)NC2CCCC2)c1 | 32.7 | 0.6 |  | 91 | 83 (≈ 30.1 µg/mL) | 50 | 0.47 |  |
| O=C(Nc1ccc(F)cc1)c1cccc(NS(=O)(=O)C2CCCCC2)c1 | 33.6 | 2.2 |  | 91 | 86 (≈ 32.4 µg/mL) | 46 | 1.1 | 0.3 |
| CC[C@@H](C)NS(=O)(=O)c1cccc(C(=O)Nc2ccc(F)cc2)c1 | 46 | 0.89 |  | 88 | 59 (≈ 20.7 µg/mL) | 21 | 0.34 |  |
| O=C(Nc1ccc(F)cc1)c1cccc(S(=O)(=O)N2CCCC2)c1 | 96.9 | 3.03 |  | 96 | 48 (≈ 16.7 µg/mL) | 44 | 4.53 |  |
| O=C(Nc1ccccc1)c1cc(S(=O)(=O)NC2CCCCC2)ccc1F | > 25 | 0.6 |  | 100 | 21 (≈ 7.91 µg/mL) | 63 | 0.66 | 0.1 |
| CCC(CC)NS(=O)(=O)c1cccc(C(=O)Nc2ccc(F)cc2)c1 | 40.3 | 3.63 |  | 99 | 15 (≈ 5.47 µg/mL) | 53 | 0.75 |  |
| CC[C@H](C)NS(=O)(=O)c1cccc(C(=O)Nc2ccc(F)cc2)c1 | 39.6 | 8.63 |  | 82 | 92 (≈ 32.2 µg/mL) | 18 | 0.75 |  |
| O=C(NCc1ccccc1)c1cc(S(=O)(=O)NC2CCCCC2)ccc1F | 93.9 |  |  |  | 29 (≈ 11.3 µg/mL) | 74 | > 100 | 8.4 |
| CC(C)(C)NS(=O)(=O)c1cccc(C(=O)Nc2ccc(F)cc2)c1 | 52.5 | 2.28 |  | 31 | 1 (≈ 0.35 µg/mL) | 15 | 1.24 | 0.9 |
| O=C(Nc1ccc(F)cc1)c1cccc(S(=O)(=O)N2CCOCC2)c1 | > 100 | 11 |  | 69 | > 100 | 27 | 8.49 | 0.6 |
| CC(C)NS(=O)(=O)c1cccc(C(=O)Nc2ccc(F)cc2)c1 | 57.5 | 0.96 |  | 61 | > 100 | 16 | 0.74 |  |
| O=C(Nc1ccc(F)cc1)c1cccc(NS(=O)(=O)C2CCCC2)c1 | > 50 | 1.2 |  | 93 | 92 (≈ 33.3 µg/mL) | 4 | 1.2 |  |
| O=C(Nc1ccc(F)cc1)c1cccc(NC(=O)C2CCCCC2)c1 | 57.7 | > 25 |  | 87 | 7 (≈ 2.38 µg/mL) | 55 | 62.2 | 7.2 |
| O=C(Nc1cccc(S(=O)(=O)NC2CCCCC2)c1)c1ccccc1 | > 25 | > 25 |  | 100 | 10 (≈ 3.58 µg/mL) | 99 | 9.6 | 7 |
| CC(=O)N1CCN(S(=O)(=O)c2cccc(C(=O)Nc3ccc(F)cc3)c2)CC1 | > 100 | 6.3 |  | 52 | 86 (≈ 34.9 µg/mL) | 19 | 7.1 | 0.9 |
